How the values were obtained:
MORF PHD1/2 fingers [1] = molecular target: T1, MORF PHD1/2 fingers (Homo sapiens, UniProt Q8WYB5); experiment: NMR titration; format: binding; conditions: for Chemical shift changes / binding of MORF PHD1/2 by NMR (in words): 0.1 mM 15N-labeled PHD1/2, 298K
T1 sequence (Q8WYB5 211-329): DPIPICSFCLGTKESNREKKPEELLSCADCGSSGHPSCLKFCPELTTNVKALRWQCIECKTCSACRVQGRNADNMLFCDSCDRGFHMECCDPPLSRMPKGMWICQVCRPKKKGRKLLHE

MORF PHD1/2 fingers [2] = molecular target: T1, MORF PHD1/2 fingers; experiment: Tryptophan fluorescence binding, MORF PHD1/2; conditions: 25 °C, H3un vs acetylated peptides
MOZ PHD1/2 fingers = MOZ PHD1/2 fingers (Homo sapiens, UniProt Q92794); experiment: Tryptophan fluorescence binding, MOZ PHD1/2; conditions: as seen in NMR and fluorescence assays
[3] = molecular target: double PHD fingers of DPF3; conditions: read-out: Kd, double PHD fingers of DPF3; ref [31]; cited from earlier work
ING5 PHD finger = conditions: ref [13]; cited from earlier work
[4] = tested on: endogenous H3K14ac / histone H3 in HEK293 cells; format: cell-based; conditions: TSA 3 μM, 6 h prior to harvesting, Flag-N-MORF IP
Outline: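 HEK293 cells were seeded at 300,000 per 6 cm dish and lipofection-transfected with Flag-tagged MORF N-terminal constructs (aa 1–352, or aa 1–215 lacking PHD1/2). After about 48 h, cells were lysed in buffer with 150 mM KCl and immunoprecipitated on anti-Flag M2 agarose. Beads were washed extensively and eluted in 50 mM phosphoric acid. Blots were probed with anti-Flag, anti-H3K14ac and anti-H3. Where indicated, TSA (3 μM) was added to the medium 6 h before harvest.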

Sequence of MOZ PHD1/2 fingers (Q92794 207-318): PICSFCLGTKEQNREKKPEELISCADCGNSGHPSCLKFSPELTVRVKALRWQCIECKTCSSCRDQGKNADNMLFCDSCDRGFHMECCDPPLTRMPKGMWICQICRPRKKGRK

H3 (3–10): peptide comprising amino acids Thr3-Ser10 but missing Ala1 and Arg2 (TKQTARKS)
Chemical shift changes of MORF PHD1/2 with 5-fold excess of peptide (in words) (MORF PHD1/2 fingers [1]; 1H,15N HSQC, 298K, 5-fold excess of H3 (3–10)): no changes in the NMR spectra of PHD1/2

C[C@H](N)C(=O)N[C@@H](CCCNC(=N)N)C(=O)N[C@H](C(=O)N[C@@H](CCCC[N+](C)(C)C)C(=O)N[C@@H](CCC(N)=O)C(=O)N[C@H](C(=O)N[C@@H](C)C(=O)N[C@@H](CCCNC(=N)N)C(=O)N[C@@H](CCCCN)C(=O)N[C@@H](CO)C(=O)N[C@H](C(=O)NCC(=O)O)[C@@H](C)O)[C@@H](C)O)[C@@H](C)O [H3K4me3]
Chemical shift changes / binding of MORF PHD1/2 by NMR (in words) (MORF PHD1/2 fingers [1]; 1H,15N HSQC titration): small changes in the NMR spectra of PHD1/2 | Affinity of MORF PHD1/2 relative to H3un or H3K9ac (MORF PHD1/2 fingers [1]; NMR titration, 298K): three orders of magnitude lower than affinity of this protein toward H3un or H3K9ac

H3un: peptide corresponding to amino acids 1–12 of unmodified histone H3 (NMR); length for fluorescence not printed
Affinity of MORF PHD1/2 relative to H3K9ac and H3K14ac (MORF PHD1/2 fingers [2]): two to three fold weaker | Binding of MORF PHD1/2 by NMR, short peptide (in words) (MORF PHD1/2 fingers [1]; 1H,15N HSQC titration, 298K, short peptide, amino acids 1–12): Substantial chemical shift changes | Affinity of MOZ PHD1/2 relative to H3K14ac and H3K9ac (MOZ PHD1/2 fingers): two to three fold weaker | Kd [3]: 2 µM | Binding to ING5 PHD finger (in words) (ING5 PHD finger): does not associate with H3un

H4 peptide (residues 1–23): H4 peptide (residues 1–23) [reference compound]
Chemical shift changes / binding of MORF PHD1/2 by NMR (in words) (MORF PHD1/2 fingers [1]; 1H,15N HSQC titration): unable to trigger chemical shift changes in MORF PHD1/2

CC(/C=C/C(=O)NO)=C\[C@@H](C)C(=O)c1ccc(N(C)C)cc1 [trichostatin A (TSA), trichostatin A, reference compound]
Effect on association of N-MORF with histone H3 [4]: enhanced the association of N-MORF with histone H3

CC(=O)NCCCC[C@H](N)C(=O)O [acetylated lysine amino acid, reference compound]
Chemical shift changes / binding of MORF PHD1/2 by NMR (in words) (MORF PHD1/2 fingers [1]; 1H,15N HSQC titration): lack of any significant resonance perturbations

H3 peptide (amino acids 1–20): longer unmodified H3 peptide (amino acids 1–20)
Chemical shift changes / binding of MORF PHD1/2 by NMR (in words) (MORF PHD1/2 fingers [1]; 1H,15N HSQC titration): induced similar resonance perturbations
